# RGS4 inh: inhibitors of human RGS4 | HEK293 M3R/RGS4 inducible, Fluo-4 calcium flux; stronger effect = higher value; triggered by carbachol at its EC20 | B-score at 10 µM | hit rate 0.45% among 310,000 | AID 463165;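 active = B-score, a plate-corrected calcium signal, over three deviations above library mean, with baseline fluorescence within five deviations of library mean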;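 note: RGS4 expression induced by doxycycline in cells with stable M3 receptor; B-score is computed from the integrated fluorescence ratio over baseline after carbachol; higher B-score means a larger calcium signal and so more RGS4 inhibition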
# Target sequence (P49798 whole entry, looked up): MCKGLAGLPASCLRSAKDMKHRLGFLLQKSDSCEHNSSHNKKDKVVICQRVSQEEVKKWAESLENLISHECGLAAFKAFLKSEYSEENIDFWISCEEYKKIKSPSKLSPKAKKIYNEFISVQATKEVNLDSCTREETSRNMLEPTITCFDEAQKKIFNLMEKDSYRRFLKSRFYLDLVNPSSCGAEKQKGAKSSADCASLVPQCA
# MrgX1 agonist: human MrgX1 receptor agonism, primary screen. AID 588627. MrgX1-HEK293 cells, Fluo-4 calcium fluorescence, agonist mode; stronger effect = higher value. B-score at 10 µM. hit rate 0.44% among 310,000;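 active = calcium response B-score plate-corrected fluorescence ratio at least 3 library SD, with starting fluorescence B-score inside 5 SD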
# Target sequence (Q96LB2 whole entry, looked up): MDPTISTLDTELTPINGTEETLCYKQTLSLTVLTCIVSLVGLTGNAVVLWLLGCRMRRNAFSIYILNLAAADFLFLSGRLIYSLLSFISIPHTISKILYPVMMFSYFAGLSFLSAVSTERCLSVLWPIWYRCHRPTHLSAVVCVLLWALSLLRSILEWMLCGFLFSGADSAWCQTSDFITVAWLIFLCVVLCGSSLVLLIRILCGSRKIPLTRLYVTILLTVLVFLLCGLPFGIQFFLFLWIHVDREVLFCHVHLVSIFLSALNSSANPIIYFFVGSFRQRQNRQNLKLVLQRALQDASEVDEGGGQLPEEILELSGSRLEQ
#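 Test system: HEK293 cells stably expressing human MrgX1 receptor; amount: 15,000 cells per well; doses: compound delivered in addition one of three; times: overnight plating before 1 h dye loading; detection: Fluo-4 NW calcium-flux fluorescence, kinetic read; read-out basis: B-scored fluorescence response ratio; controls: positive and negative controls per plate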
# RGS4 act: RGS4 potentiation or activation; HEK293 M3R/inducible RGS4, carbachol calcium flux Fluo4; stronger effect = lower value; B-score at 10 µM; hit rate 0.92% among 310,000;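 active = B-score of the integrated calcium signal more than 4 SD below the library mean, with starting fluorescence not abnormally high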;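 note: negative B-score means reduced calcium response which marks RGS4 activation or potentiation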
#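 Material: M3R-expressing HEK293 line, RGS4 induced by doxycycline | Schedule: Overnight RGS4 induction, 30 min dye load 37 °C, 20 min compound RT | Measured by: Fluo4 fluorescence kinetic imaging of calcium | Read-out: Integrated calcium ratio converted to B score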
# MrgX1 antagonist: human MrgX1 receptor antagonism, primary screen; B-score at 10 µM; hit rate 1.3% among 310,000; MRGX1-HEK293 calcium flux, Fluo-4, BAM8-22 antagonism; stronger effect = lower value;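 active = calcium-response B-score plate-corrected more than 3 library SD below zero, starting fluorescence within 5 deviations, no agonist response on first addition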;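 note: peak minus trough fluorescence over baseline after final BAM8-22 challenge near maximal dose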
# MrgX1 allo act: human MrgX1 positive allosteric modulation, primary screen. Q96LB2. hit rate 0.63% among 310,000. B-score at 10 µM. MrgX1-HEK293, Fluo-4 calcium flux, FDSS; stronger effect = higher value;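 active = plate-corrected calcium response at least 3 library SD above typical, normal starting fluorescence, not activating the receptor alone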;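 note: compound read alongside a low EC10 to EC30 dose of BAM8-22 agonist; peak minus trough fluorescence over baseline measured at the second addition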
# RGS4 inh valid: validation of RGS4 inhibitors; HEK293 M3R/RGS4, carbachol calcium Fluo-4 fluorescence; carbachol added at its EC20; 0 = buffer wells, 100 = carbachol control; calcium response, % at 10 µM; shares compounds with RGS4 inh; AID 492999; hit rate 65% among 1,700;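 active = duplicate-averaged calcium response above the buffer-only control mean plus 5 SD of those controls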;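 note: integrated fluorescence ratio F max minus min over baseline F0; higher response in RGS4-induced cells means RGS4 inhibition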
# M3R Ca ctr: checks RGS4 inhibitor effects in non-induced HEK293 M3R cells | shares compounds with RGS4 inh | carbachol calcium Fluo-4; submaximal (EC20) carbachol stimulus; buffer wells 0%, carbachol control wells 100% | activity (percent), % at 10 µM | hit rate 20% among 1,900; call rule not given here;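 note: RGS4 induction absent so cells express M3R without RGS4; higher means more calcium signal and flags a non-specific hit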
# RGS4 inh ctr2: second RGS4 inhibitor counter-screen in uninduced cells lacking carbachol | shares compounds with RGS4 inh | calcium response (agonist-mode artifact), % at 10 µM | hit rate 22% among 1,900 | HEK293 M3R/RGS4 non-induced, Fluo-4 calcium, no carbachol; normalised: buffer wells 0%, carbachol wells 100%;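 active = duplicate-averaged calcium rise in uninduced cells above buffer wells' mean plus 5 SD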
# * marks the source's active call; other numbers are inactive results; i = inactive; x = no result given. Most compounds without a hit are left out; they make up all but 3.5% or so of the library.
SMILES,RGS4 inh,MrgX1 agonist,RGS4 act,MrgX1 antagonist,MrgX1 allo act,RGS4 inh valid,M3R Ca ctr,RGS4 inh ctr2
COC(=O)c1ccc(NC(=S)Nc2ccc3ccccc3c2)cc1,7.8*,i,i,i,i,i,i,i
C/C(=N\NC(=O)c1cccc([N+](=O)[O-])c1)c1ccncc1,i,i,i,i,i,x,x,x
Cc1cc(C)nc(NS(=O)(=O)c2ccc(N=Cc3c(C)[nH]n(-c4ccccc4)c3=O)cc2)n1,i,i,i,i,i,x,x,x
NNc1nc(Nc2ccc([N+](=O)[O-])cc2)nc(N2CCCCCC2)n1,5.7*,i,i,i,i,i,i,i
CCOC(=O)c1c(-c2ccc(C)o2)csc1NC(=O)CN1CCCCC1,i,i,i,i,i,x,x,x
O=C(O)c1ccc(/C=C/C(=O)c2ccc3c(c2)OCCCO3)cc1,14*,i,i,i,i,47%*,i,i
Cc1cc(C)c2nc(NNC(=O)c3ccc(S(=O)(=O)N4CCc5ccccc5C4)cc3)sc2c1,6.5*,i,i,i,i,11%*,i,i
O=C(c1ccco1)N1CCN(C(=O)c2cc(-c3ccncc3)nc3ccc(Br)cc23)CC1,i,i,i,i,i,x,x,x
Oc1ccc(Nc2nnc(-c3ccc(O)cc3)c3ccccc23)cc1,i,i,i,i,i,x,x,x
O=c1[nH]c2cc3c(cc2cc1CN(Cc1cccnc1)Cc1nnnn1Cc1ccco1)OCCO3,i,i,i,i,i,i,i,i
Nc1c(C(=O)c2ccc(Cl)cc2)sc2c1c(=O)[nH]c(=O)n2-c1ccccc1,5.2*,i,i,i,i,38%*,i,26%*
CC(Cl)C(=O)N1c2ccccc2CCc2ccccc21 (centres undefined),i,i,i,i,i,x,x,x
O=C(CC1C(=O)NCCN1C(=O)Nc1ccccc1)Nc1ccc(F)cc1 (centres undefined),i,i,i,i,i,x,i,i
CC(=O)C1=C(C)OC(N)=C(C#N)C1c1cc2cc(C)c(C)cc2nc1Cl (centres undefined),15*,i,i,i,i,5.0%*,i,i
O=S(=O)(Nc1nccs1)c1ccc(NCc2cc(Br)cc(Br)c2O)cc1,7.8*,i,i,i,i,6.0%*,44%*,i
CC(CC(=O)Nc1ccc(S(=O)(=O)Nc2ncccn2)cc1)c1ccccc1 (centres undefined),i,i,i,i,i,i,i,i
O=C(NC(=S)Nc1ccccc1N1CCCC1)c1ccc([N+](=O)[O-])cc1,i,i,i,i,i,x,x,x
Cc1ccc(C(=O)NCC2CCCN2S(=O)(=O)c2cccs2)cc1C (centres undefined),i,i,i,i,i,x,x,x
O=C1CC(Sc2ncccn2)C(=O)N1c1ccccc1C(F)(F)F (centres undefined),i,i,i,i,i,x,x,x
Cc1ccc(N2NC(=O)/C(=C\c3cc4c(cc3[N+](=O)[O-])OCO4)C2=O)cc1C,26*,i,i,i,i,69%*,i,34%*
CCCCSc1nc2c(c(=O)[nH]c(=O)n2C)n1CCc1ccccc1,i,i,i,i,i,x,x,x
Cc1cc(-c2csc(Nc3ccccn3)n2)ccc1F,5.4*,i,i,i,i,16%*,i,i
COc1cccc(/C=N/Nc2nc3ccccc3n3cnnc23)c1,i,i,i,i,i,x,x,x
Oc1ccc(C=NC2CCCCC2)c(O)c1,i,i,i,i,i,x,x,x
CCCC(=O)NCn1nnc(-c2ccc(Cl)cc2)n1,i,x,i,x,x,x,x,x
SMILES,RGS4 inh,MrgX1 agonist,RGS4 act,MrgX1 antagonist,MrgX1 allo act,RGS4 inh valid,M3R Ca ctr,RGS4 inh ctr2
COc1cc(/C=C2\C(=O)N(c3ccc(NC(C)=O)cc3)N=C2c2ccccc2)ccc1O,6.2*,i,i,i,i,i,i,16%*
COc1ccc(S(=O)(=O)NCCC(=O)NCc2ccccc2)cc1,i,i,i,i,i,i,i,i
O=C(/C=C/c1cccc(F)c1)Nc1ccc(S(=O)(=O)Nc2ncccn2)cc1,5.1*,i,i,i,i,7.0%*,i,i
COc1ccc(CNC(=O)COC(=O)Cc2ccc(Cl)cc2Cl)cc1,i,i,i,i,i,x,x,x
CCc1cc2c3c(c(=O)oc2cc1OC(C)C(=O)O)CCCC3 (centres undefined),i,i,i,i,i,x,x,x
CCOC(=O)c1nn(C23CC4CC(CC(C4)C2)C3)c2c1C(=O)N(c1ccc(C)cc1)C2=O,5.2*,i,i,i,i,i,i,100%*
Cc1ccc(-n2nc3c(=O)n(CC(=O)NCCc4cccs4)nc(C)c3c2C)cc1,i,i,i,i,i,i,i,i
O=C(OCn1ncc(Cl)c(Cl)c1=O)c1ccccc1Cl,7.4*,i,i,i,i,15%*,40%*,i
O=C(O)CCC(=O)Nc1sc2c(c1C(=O)Nc1ccccc1)CCCCC2,5.5*,i,i,i,i,7.0%*,64%*,i
CC(=O)/C(=N/Nc1cccc(C)c1)N1CCOCC1,18*,i,i,i,i,10%*,58%*,i
CCOc1ccc(NC(=O)CNc2ccc(C)cc2Cl)cc1,i,i,i,i,i,x,x,x
O=C(Nc1cccn(Cc2c(Cl)cccc2Cl)c1=O)c1c(Cl)cccc1Cl,i,i,i,i,i,x,x,x
CCCCC1=CC2=C(c3ccco3)C(=O)C(C)(OC(=O)c3ccc(OC)cc3)C(=O)C2=CN1C1CCCCC1 (centres undefined),i,i,i,i,i,i,i,i
N#Cc1ccccc1NC(=O)C1SC(=Nc2ccccc2)C(C(=O)Nc2ccc(Cl)cc2)=C1N (centres undefined),5.8*,i,i,i,i,i,i,i
Cn1c2ccccc2c(=O)c2c(=O)n(C3CCCCCC3)c(C3CCCCC3)nc21,i,x,i,x,x,x,x,x
COc1ccc(OC)c(S(=O)(=O)N2CCC(C(=O)N3CCOCC3)CC2)c1,i,i,i,i,i,i,i,i

# Assay outcomes from PubChem.
